Measured values from different studies.
Protocols differ between the studies behind these lines.
Target: Ephrin type-A receptor 1 (EPHA1, Homo sapiens, UniProt P21709)
Sequence (P21709 26-976, as in one of the studies): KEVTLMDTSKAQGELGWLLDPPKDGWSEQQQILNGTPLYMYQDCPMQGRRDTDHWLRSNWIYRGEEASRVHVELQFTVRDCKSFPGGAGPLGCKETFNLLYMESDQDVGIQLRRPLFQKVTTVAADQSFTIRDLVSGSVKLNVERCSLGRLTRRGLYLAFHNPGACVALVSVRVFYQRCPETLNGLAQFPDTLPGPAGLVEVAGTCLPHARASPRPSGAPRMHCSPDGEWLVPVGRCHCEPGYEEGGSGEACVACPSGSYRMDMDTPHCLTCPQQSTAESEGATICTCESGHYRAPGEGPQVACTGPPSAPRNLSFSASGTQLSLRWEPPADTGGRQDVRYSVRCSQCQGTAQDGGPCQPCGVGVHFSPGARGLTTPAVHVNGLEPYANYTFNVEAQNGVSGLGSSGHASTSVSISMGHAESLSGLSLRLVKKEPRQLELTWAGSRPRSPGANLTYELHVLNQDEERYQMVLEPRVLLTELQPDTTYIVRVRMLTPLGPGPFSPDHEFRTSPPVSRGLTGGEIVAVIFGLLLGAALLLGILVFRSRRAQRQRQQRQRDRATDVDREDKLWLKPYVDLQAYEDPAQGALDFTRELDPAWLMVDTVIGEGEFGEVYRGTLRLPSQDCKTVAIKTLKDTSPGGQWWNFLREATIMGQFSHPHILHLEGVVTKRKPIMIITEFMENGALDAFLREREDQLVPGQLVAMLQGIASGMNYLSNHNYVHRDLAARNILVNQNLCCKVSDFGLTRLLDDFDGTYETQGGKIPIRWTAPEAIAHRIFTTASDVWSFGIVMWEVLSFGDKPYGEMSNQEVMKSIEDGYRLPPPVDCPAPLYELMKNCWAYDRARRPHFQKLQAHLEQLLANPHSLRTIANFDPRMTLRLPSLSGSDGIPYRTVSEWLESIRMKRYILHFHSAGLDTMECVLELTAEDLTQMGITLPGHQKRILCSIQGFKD

SMILES	observed	mode	technique	tested at	measurement	result
CN1CCN(c2cnc3c(C4CCN(C(=O)c5ccc(OC(F)(F)F)cc5N)CC4)ncnc3c2)CC1	cell-free assay	–	competition with immobilised ligand	1 µM	remaining binding	95%
COc1cc2ncnc(Nc3ccc(Oc4ccccc4)c(C)c3C)c2cc1OC	enzyme activity	inhibitor	–	1 µM	inhibition	8%
CNC(=O)c1cc(Oc2ccc(NC(=O)Nc3ccc(Cl)c(C(F)(F)F)c3)cc2)ccn1	enzyme activity	inhibitor	–	0.3 µM	inhibition	23%
CC(C)(O)[C@H]1CC[C@H](Nc2ccc3ncc(-c4cccc(C(F)(F)F)c4)n3n2)CC1	enzyme activity	inhibitor	–	1 µM	remaining activity	99.6%
Cc1ccc(Nc2nccc(N(C)c3ccc4c(C)n(C)nc4c3)n2)cc1S(N)(=O)=O	enzyme activity	inhibitor	–	0.3 µM	inhibition	23%
O=C(O)[C@@H]1[C@@H](Cn2nnc3ccccc3c2=O)CC[C@H]1C(=O)c1ccc(OCCC2CCOCC2)cc1	cell-free assay	–	competition with immobilised ligand	1 µM	remaining binding	100%
CCN(CC)CCNC(=O)c1c(C)[nH]c(/C=C2\C(=O)Nc3ccc(F)cc32)c1C	enzyme activity	inhibitor	–	10 µM	inhibition	62%
CNC(=O)c1cc2c(Oc3ccc(NC(=O)C4(C(=O)Nc5ccc(F)cc5)CC4)cc3)ccnc2cc1OC	enzyme activity	inhibitor	radiometric	1 µM	inhibition	90%
O=C(Nc1cnn(-c2csc(C(=O)NC3COC3)c2)c1)Nc1c(F)cccc1Cl	enzyme activity	inhibitor	–	5 µM	remaining activity	88.4%
COc1cc(-c2cc(-c3ccc(N4CCNCC4)cc3)cnc2C)cc(OC)c1OC	enzyme activity	inhibitor	–	1 µM	inhibition	16%
C[C@@H]1CN(c2cc(-c3nn(C)c4ccc(OC5(C)CC5)cc34)ncn2)C[C@H](C)O1	cell-free assay	–	competition with immobilised ligand	1 µM	remaining binding	100%
CCCCNc1ncc2c(-c3ccc(F)cc3)nn(C[C@H]3CC[C@H](N)CC3)c2n1	target engagement in cells	inhibitor	chemoproteomics	20 mM	inhibition	> 97%
Cc1ccc(C(=O)Nc2ccc(CN3CCN(C)CC3)c(C(F)(F)F)c2)cc1C#Cc1cnc2cccnn12	cell-free assay	–	–	23.5 nM	remaining signal	55%
Oc1cccc(-c2nc(N3CCOCC3)c3oc4ncccc4c3n2)c1	cell-free assay	–	–	0.5 µM	remaining signal	87.8%
Cc1cnc(NC2CCOCC2)nc1-n1cnc(C(=O)NC(CN)c2cc(F)cc(Cl)c2)c1 (centres unmarked)	enzyme activity	inhibitor	radiometric	1 µM	remaining activity	99%
CS(=O)(=O)N1CCCC(NC(=O)[C@H](CCC2CCCCC2)NC(=O)c2ccc(CNc3ncnc4c3nnn4-c3ccccc3)cc2)C1 (some centres unmarked)	cell-free assay	–	competition with immobilised ligand	0.1 µM	remaining binding	95%
c1ccc(CNc2nc(N3CCOc4ccccc43)nc3c2CCCC3)cc1	target engagement in cells	inhibitor	chemoproteomics	20 mM	inhibition	-26.1%
C[C@@H]1CCN(C(=O)CC#N)C[C@@H]1N(C)c1ncnc2[nH]ccc12	cell-free assay	–	–	0.5 µM	remaining signal	98%
CO[C@@H](C)c1c(Nc2ccc([C@@H](N(C)C(=O)C3CCS(=O)(=O)CC3)C(F)(F)F)cc2)cnc2cc(Cl)nn12	cell-free assay	–	competition with immobilised ligand	1 µM	remaining binding	97%
CC(C)(C)c1nc(-c2cccc(NS(=O)(=O)c3c(F)cccc3F)c2F)c(-c2ccnc(N)n2)s1	enzyme activity	inhibitor	radiometric	1 µM	remaining activity	81%
Cn1nc(C(=O)NCc2ccc(C(=O)O)cc2)cc1-c1ccc2[nH]ccc2c1	cell-free assay	–	competition with immobilised ligand	0.1 µM	remaining binding	95%
CCCS(=O)(=O)Nc1ccc(F)c(C(=O)c2c[nH]c3ncc(-c4ccc(Cl)cc4)cc23)c1F	enzyme activity	inhibitor	–	1 µM	inhibition	< 10%
CN(C)C(=O)Cn1cc(-c2nc(C3(c4ccc(-c5cnc(N)nc5)cc4)CC3)no2)cn1	cell-free assay	–	competition with immobilised ligand	1 µM	remaining binding	100%
N#CCCc1ccc2c(c1)-c1[nH]c3ccc([N+](=O)[O-])cc3c1CC(=O)N2	cell-free assay	–	–	0.5 µM	remaining signal	91.7%
Nc1c(C(=O)NCc2ccc(C(=O)NCCCC3CCCCC3)cc2)cnn1-c1ccccc1	cell-free assay	–	competition with immobilised ligand	0.1 µM	remaining binding	100%
CCN(CC)c1ccc(C2=NNC(=O)CC2C)cc1[N+](=O)[O-] (centres unmarked)	enzyme activity	inhibitor	–	10 µM	remaining activity	112%
